Results published in article PMC11244656 (International journal of pharmaceutics, 2021).

Experiments:
[1] = Biodistribution study to mesenteric lymph and MLNs in rats; format: in vivo; settings: rat, oral 5 mg/kg; for levels in MLNs compared to plasma: tmax-1h and tmax
[2] = rats, lipid-free formulation; cited from earlier work
[3] = tested on: artificial CM-like emulsion (Intralipid); assay: CM association assay with artificial CM-like emulsion; format: in vitro ADME; settings: 1.75 μM, TG 1 mg/mL, 37°C, 1 hour, n = 22
Outline: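 Intralipid 20% was diluted in PBS to 1 mg/mL triglyceride. A 2 mL volume was spiked from a 1 mg/mL propylene glycol–ethanol (99:1) stock to give 1.75 μM final. It was stirred at 170 rpm, 37°C, for 1 h. The emulsion was then re-isolated by density gradient ultracentrifugation and drug content measured by HPLC-UV.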

human plasma-derived CM = assay: CM association assay with human plasma-derived CM; format: in vitro ADME; settings: 1.75 μM, TG 1 mg/mL, 37°C, 1 hour, n = 9
Outline: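 Chylomicrons came from volunteers on no medicines in the prior week, 3–4 h after a high-fat meal. Blood in K2-EDTA was centrifuged (1,160 g, 15°C, 10 min), then the plasma was ultracentrifuged (268,350 g, 15°C, 35 min). The top CM layer was diluted in PBS to 1 mg/mL TG (enzymatic kit) and held at 4°C ≤24 h. It was spiked to 1.75 μM final, stirred 1 h at 37°C and re-isolated.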

[4] = Pharmacokinetic study in rats; format: in vivo; settings: male, Sprague Dawley, rat, plasma
Outline: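 Male Sprague Dawley rats (275–300 g) had jugular vein cannulas placed under isoflurane, recovered 2 nights and were fasted up to 16 h. IV bolus was given in propylene glycol–water–ethanol (70:20:10). Oral gavage used the same vehicle or sesame oil. Plasma was sampled to 24 h and assayed by HPLC-UV (263 nm, internal standard, 5–15000 ng/mL). Non-compartmental analysis; n = 5 IV, 3 or 6 oral.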

CCC[C@@]1(CCc2ccccc2)CC(O)=C([C@H](CC)c2cccc(NS(=O)(=O)c3ccc(C(F)(F)F)cn3)c2)C(=O)O1 [TPV, tipranavir]
concentration in mesenteric lymph fluid compared to plasma ([1]; LCT-based formulation, tmax-1h (2 h) and tmax (3 h)): three-fold higher | levels in MLNs compared to plasma ([1]; LCT-based formulation): comparable | levels in MLNs compared to plasma ([1]; lipid-free formulation): comparable | oral bioavailability [2]: 30% | association with artificial CM-like emulsion (Intralipid) [3]: 31.6% | association with natural human plasma-derived CM (human plasma-derived CM): 66.7% | C0 ([4]; iv, 1 mg/kg): 17600 ng/mL | Vd ([4]; iv, 1 mg/kg): 0.903 ± 0.204 L/kg | clearance ([4]; iv, 1 mg/kg): 4.55 mL/min/kg | Tmax ([4]; po, 5 mg/kg): 3 h
